Data set [1] has as its system 3T3-L1. Put plainly: Induction of AMPK mRNA expression in mouse 3T3L1 cells at 5 uM incubated for 48 hrs by qPCR method. The class given is functional, cell-based. A digest of the protocol: (§1)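 Mature 3T3-L1 adipocytes (confluent cells induced 3 days with 0.5 mmol/L IBMX, 1.0 µmol/L DEX, 10 mg/L insulin, then insulin 2 days, used ~day 10) treated 0, 2.5 or 5 µM for 48 h. Total RNA extracted, qPCR, normalized to β-actin; DMSO 0.1% controls; mean ± SD, three independent experiments.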

The subject of data set [2] is 3T3-L1. Put plainly: Suppression of lipogenesis associated gene expression in mouse 3T3L1 cells assessed as reduction in Srebp-1c mRNA expression incubated for 48 hrs by qPCR method. The class given is functional, cell-based. A digest of the protocol: as §1
Data set [3] concerns 3T3-L1. Kind of data set: Suppression of lipogenesis associated gene expression in mouse 3T3L1 cells assessed as reduction in Scd1 mRNA expression at 2.5 and 5 uM incubated for 48 hrs by qPCR method. The class given is functional, cell-based. A digest of the protocol:
as §1

The test system of data set [4] is 3T3-L1. Kind of data set: Induction of Atgl mRNA expression in mouse 3T3L1 cells at 2.5 and 5 uM incubated for 48 hrs by qPCR method. The class given is functional, cell-based. A digest of the protocol: as §1
The test system of data set [5] is 3T3-L1. Kind of data set: Suppression of lipogenesis associated gene expression in mouse 3T3L1 cells assessed as reduction in Acc mRNA expression at 2.5 and 5 uM incubated for 48 hrs by qPCR method. In kind it is functional, cell-based. A digest of the protocol:
as §1

The test system of data set [6] is 3T3-L1. Put plainly: Cytotoxicity against mouse 3T3L1 cells assessed as reduction in cell viability incubated for 48 hrs by CCK8 assay. The class given is cell-based. Particulars: for IC50: Mus musculus, 3T3-L1, 48 h; for Activity: mouse, 3t3-l1, 48 h. A digest of the protocol:
(§2)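 3T3-L1 preadipocytes (maintained in DMEM/10% calf serum, 37 °C, 5% CO2) seeded 5×10^3 cells/well in 96-well plates, grown 24 h, then exposed to 1.25–80 µM for 48 h; controls 0.1% DMSO. CCK8 added for 2 h at 37 °C, absorbance at 450 nm. IC50 by logit method; n = 6 plates, ≥3 experiments.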

Data set [7] has as its system 3T3-L1. Kind of data set: Inhibition of triglyceride content in mouse 3T3L1 cells at 2.5 uM incubated for 48 hrs by triglyceride GPO-POD assay. The class given is functional. The note with it: 3T3-L1, 48 h. Summed up: (§3)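 Differentiated 3T3-L1 adipocytes treated 0, 2.5 or 5 µM for 48 h; lysates heated 70 °C for 10 min, centrifuged, supernatant mixed with GPO-POD working reagent 10 min at 37 °C, absorbance at 550 nm. TG normalized to BCA protein; 0.1% DMSO controls; mean ± SD of ≥3 experiments.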

The test system of data set [8] is 3T3-L1. Put plainly: Suppression of lipogenesis associated gene expression in mouse 3T3L1 cells assessed as reduction in Fasn mRNA expression at 5 uM incubated for 48 hrs by qPCR method. The class given is functional, cell-based. Summed up:
as §1

Data set [9] has as its system 3T3-L1. Kind of data set: Cytotoxicity against mouse 3T3L1 cells assessed as reduction in cell viability at <5 uM incubated for 48 hrs by CCK8 assay. The class given is cell-based. The note with it: 3t3-l1, 48 h. A digest of the protocol:
as §2

Data set [10] concerns 3T3-L1. Put plainly: Inhibition of lipid accumulation in mouse 3T3L1 cells at 2.5 to 5 uM incubated for 48 hrs by Oil Red O staining based spectrophotometry. The class given is functional, cell-based. Summed up:
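Mature 3T3-L1 adipocytes (IBMX/DEX/insulin-differentiated, day 10) after 48 h treatment fixed in 10% buffered formalin 30 min, stained with diluted Oil Red O 1 h at room temperature, washed with 60% isopropanol, dye eluted with isopropanol, absorbance read at 510 nm; expressed as percent intracellular lipid.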

Data set [11] deals with 3T3-L1. Put plainly: Inhibition of triglyceride content in mouse 3T3L1 cells at 5 uM incubated for 48 hrs by triglyceride GPO-POD assay. In kind it is functional. Particulars: 3T3-L1, 48 h. Summed up: as §3
Data set [12] concerns 3T3-L1. Kind of data set: Effect on Hsl mRNA expression in mouse 3T3L1 cells at 2.5 and 5 uM incubated for 48 hrs by qPCR method. In kind it is functional, cell-based. A digest of the protocol: as §1
Data set [13] has as its system 3T3-L1. Put plainly: Cytotoxicity against mouse 3T3L1 cells assessed as reduction in cell viability at […] incubated for 48 hrs by CCK8 assay. The class given is cell-based. The note with it: 3t3-l1, 48 h.
The subject of data set [14] is 3T3-L1. Put plainly: Cytotoxicity against mouse 3T3L1 cells assessed as reduction in cell viability at 1.25 to 5 uM incubated for 48 hrs by CCK8 assay. The note with it: 3t3-l1, 48 h. The class given is cell-based. Summed up: as §2
For data set [15], the system named is 3T3-L1. Kind of data set: Reduction in Hsl mRNA expression in mouse 3T3L1 cells at 2.5 uM incubated for 48 hrs by qPCR method. The class given is functional, cell-based. A digest of the protocol:
as §1

The test system of data set [16] is 3T3-L1. Put plainly: Cytotoxicity against mouse 3T3L1 cells assessed as reduction in cell viability at >10 uM incubated for 48 hrs by CCK8 assay. The class given is cell-based. The note with it: 3t3-l1, 48 h. Summed up: as §2
Data set [17] deals with 3T3-L1. Put plainly: Cytotoxicity against mouse 3T3L1 cells assessed as reduction in cell viability at 20 uM incubated for 48 hrs by CCK8 assay. The class given is cell-based. The note with it: 3t3-l1, 48 h. A digest of the protocol: as §2

Calls of active or inactive are those of the source. The calls are words filed in the database; no cut-off is given here.

`COc1ccc2cc3[n+](cc2c1OCCCCCCOc1c(O)cc2oc(-c4ccccc4)cc(=O)c2c1O)CCc1cc2c(cc1-3)OCO2`: the result with 3T3-L1 [1] and in the data set with 3T3-L1 [4] was Active. Also, the inhibition result with 3T3-L1 [2] is “Dose-dependent effect”. For the same compound, the inhibition entry in the data set on 3T3-L1 [3], in the data set with 3T3-L1 [5], with 3T3-L1 [8] and with 3T3-L1 [10] was “Active” throughout. In addition, the IC50 in the data set on 3T3-L1 [6] came to 9.42 µM. The Activity entry in the data set on 3T3-L1 [6] was “Dose-dependent effect”; with 3T3-L1 [9], “Non-Toxic”. In the data set with 3T3-L1 [7], this compound registered an inhibition at 2.5 µM of 27.3%. Besides, at 5 µM the inhibition in the data set with 3T3-L1 [11] was 37.4%. Further, the result with 3T3-L1 [12] was inactive.

With `O=c1cc(-c2ccccc2)oc2cc(O)c(O)c(O)c12` [BAICALEIN], the outcome with 3T3-L1 [1], in the data set on 3T3-L1 [15] and with 3T3-L1 [4] was Active. In addition, the inhibition entry in the data set with 3T3-L1 [2] was “Dose-dependent effect”. Moreover, the inhibition result in the data set with 3T3-L1 [3] and with 3T3-L1 [8] was “Active” throughout. The Activity result is on record as “Non-Toxic” in the data set on 3T3-L1 [13], “Non-Toxic” in the data set on 3T3-L1 [14], “Dose-dependent effect” with 3T3-L1 [6] and “Toxic” with 3T3-L1 [16]. Moreover, the IC50 in the data set on 3T3-L1 [6] turned out to be 29.8 µM.

On to `COc1ccc2cc3[n+](cc2c1OC)CCc1cc2c(cc1-3)OCO2` [BERBERINE], for which the inhibition entry in the data set on 3T3-L1 [2] is “Dose-dependent effect”. The inhibition result in the data set on 3T3-L1 [3] and in the data set on 3T3-L1 [8] was “Active” throughout. The result in the data set with 3T3-L1 [15] and in the data set with 3T3-L1 [4] was Active. Besides, the concentration for half-maximal inhibition (IC50) in the data set with 3T3-L1 [6] turned out to be 21.8 µM. The Activity entry is given as “Dose-dependent effect” with 3T3-L1 [6] and 45% in the data set with 3T3-L1 [17].

The values above are taken from ChEMBL document CHEMBL4043184, “The design and synthesis of a novel compound of berberine and baicalein that inhibits the efficacy of lipid accumulation in 3T3-L1 adipocytes” (Bioorg Med Chem, 2017).
